According to ChEMBL document CHEMBL3612017, “Rigidified A3 Adenosine Receptor Agonists: 1-Deazaadenine Modification Maintains High in Vivo Efficacy” (ACS Med Chem Lett, 2015):

Legend:
Mus musculus [1] = experiment: Effect on contralateral side hind paw in mouse chronic constriction injury model of neuropathic pain at 0.3 to 30 umol/kg administered through oral gavage at point of peak pain on day 7; format: ADME, organism-based; conditions: in vivo
In short: (§1)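 Mice had sciatic nerve chronic constriction injury. Compound was given by oral gavage on day 7, at peak pain. Mechanoallodynia was scored on the ipsilateral and contralateral hind paws at the 1 h and 3 h time points, as % protection. n = 4 per group, some n = 3.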

Mus musculus [2] = experiment: Analgesic activity in mouse chronic constriction injury model of neuropathic pain assessed as protection of ipsilateral hind paw mechanoallodynia of sciatic nerve at 0.3 to 30 umol/kg administered through oral gavage at point of peak pain on day 7 relative to control measured at 1 hr; format: functional; in short: as §1
Mus musculus [3] = experiment: Analgesic activity in mouse chronic constriction injury model of neuropathic pain assessed as time of peak protection at 0.3 to 30 umol/kg administered through oral gavage at point of peak pain on day 7; format: functional; in short: as §1
[4] = target: Adenosine receptor A2a (Homo sapiens) (UniProt P29274); experiment: Displacement of [3H]2-[p-(2-carboxyethyl)phenyl-ethylamino]-5'-Nethylcarboxamidoadenosine from human adenosine A2A receptor expressed in HEK293 cell membranes at 10 uM
In short: (§2)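 Radioligand binding at the human receptor subtypes. Nonspecific binding was defined with adenosine 5′-N-ethyluronamide (10 μM). Ki values came from displacement curves, mean ± SEM, n = 3 unless noted. Single-point data were expressed as % inhibition of binding at 10 μM.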

[5] = target: T1, Adenosine receptor A1 (Homo sapiens) (UniProt P30542); experiment: Displacement of [3H]N6-R-phenylisopropyladenosine from human adenosine A1 receptor expressed in CHO cell membranes at 10 uM; in short: as §2
T1 sequence (whole entry): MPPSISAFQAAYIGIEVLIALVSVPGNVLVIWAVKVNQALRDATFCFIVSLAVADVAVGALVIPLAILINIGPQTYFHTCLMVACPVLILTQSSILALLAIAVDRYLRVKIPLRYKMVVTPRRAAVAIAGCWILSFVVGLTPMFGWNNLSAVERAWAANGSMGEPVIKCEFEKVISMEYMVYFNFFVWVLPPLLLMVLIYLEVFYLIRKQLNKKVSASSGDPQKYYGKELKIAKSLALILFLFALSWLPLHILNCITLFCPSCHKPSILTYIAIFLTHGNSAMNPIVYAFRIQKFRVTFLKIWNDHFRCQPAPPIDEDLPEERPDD

Adenosine receptor A3 [6] = target: T2, Adenosine receptor A3 (Homo sapiens, UniProt P0DMS8); experiment: Displacement of [125I]N6-(4-amino-3-iodobenzyl)adenosine-5'-N-methyluronamide from human adenosine A3 receptor expressed in CHO cell membranes
T2 sequence (P0DMS8 whole entry): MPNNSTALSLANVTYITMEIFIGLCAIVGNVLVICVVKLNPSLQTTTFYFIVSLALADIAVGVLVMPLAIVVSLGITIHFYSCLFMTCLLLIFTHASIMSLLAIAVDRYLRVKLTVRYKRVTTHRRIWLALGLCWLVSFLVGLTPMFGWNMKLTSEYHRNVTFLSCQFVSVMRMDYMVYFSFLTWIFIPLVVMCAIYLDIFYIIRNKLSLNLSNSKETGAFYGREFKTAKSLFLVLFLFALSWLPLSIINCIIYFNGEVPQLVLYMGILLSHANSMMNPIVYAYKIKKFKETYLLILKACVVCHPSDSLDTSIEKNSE

Mus musculus [7] = experiment: Analgesic activity in mouse chronic constriction injury model of neuropathic pain assessed as protection of ipsilateral hind paw mechanoallodynia of sciatic nerve at 0.3 to 30 umol/kg administered through oral gavage at point of peak pain on day 7 measured at 3 hrs; format: functional; in short: as §1
Adenosine receptor A3 [8] = target: T3, Adenosine receptor A3 (Canis lupus familiaris, UniProt Q28309); experiment: Binding affinity to canine adenosine A3 receptor expressed in HEK293 cell membranes
T3 sequence (Q28309 whole entry): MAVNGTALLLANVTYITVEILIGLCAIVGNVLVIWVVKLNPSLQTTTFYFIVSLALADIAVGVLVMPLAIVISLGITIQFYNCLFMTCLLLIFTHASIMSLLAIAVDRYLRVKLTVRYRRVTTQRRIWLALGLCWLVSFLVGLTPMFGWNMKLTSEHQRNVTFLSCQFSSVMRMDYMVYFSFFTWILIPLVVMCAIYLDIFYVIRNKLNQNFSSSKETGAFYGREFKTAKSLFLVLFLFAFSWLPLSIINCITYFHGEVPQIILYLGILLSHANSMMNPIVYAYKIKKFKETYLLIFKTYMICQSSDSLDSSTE
In short: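 Radioligand binding used membranes of HEK293 cells expressing the mouse or the canine A3 receptor. Affinities were given as Ki in nM, mean ± SEM, n = 3.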

Mus musculus [9] = experiment: Analgesic activity in mouse chronic constriction injury model of neuropathic pain assessed as protection of ipsilateral hind paw mechanoallodynia of sciatic nerve at 0.3 to 30 umol/kg administered through oral gavage at point of peak pain on day 7; format: functional; conditions: 168 h; in short: as §1
Adenosine receptor A3 [10] = target: T4, Adenosine receptor A3 (Mus musculus, UniProt Q61618); experiment: Binding affinity to mouse adenosine A3 receptor expressed in HEK293 cell membranes
T4 sequence (Q61618 whole entry): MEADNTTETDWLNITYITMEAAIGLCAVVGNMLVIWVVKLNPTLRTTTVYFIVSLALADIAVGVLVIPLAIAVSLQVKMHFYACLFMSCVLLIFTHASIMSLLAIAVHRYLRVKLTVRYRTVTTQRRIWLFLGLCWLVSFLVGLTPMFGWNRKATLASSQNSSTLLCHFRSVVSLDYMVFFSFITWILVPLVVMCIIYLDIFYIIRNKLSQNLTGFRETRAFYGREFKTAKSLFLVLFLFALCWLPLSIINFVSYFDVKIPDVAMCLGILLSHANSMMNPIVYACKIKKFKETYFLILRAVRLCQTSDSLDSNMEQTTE
In short: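 Radioligand binding used membranes of HEK293 cells expressing the mouse or the canine A3 receptor.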

[11] = target: 5-hydroxytryptamine receptor 2B (Homo sapiens, UniProt P41595); experiment: Binding affinity to 5HT2B receptor (unknown origin)
Mus musculus [12] = experiment: Analgesic activity in mouse chronic constriction injury model of neuropathic pain assessed as time duration protection hind paw mechanoallodynia of sciatic nerve at 3 umol/kg administered through oral gavage at point of peak pain on day 7; format: functional
In short: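 In CCI mice, 3 μmol/kg was given p.o. on day 7. The time course of protection against hind paw mechanoallodynia was followed, n = 4. Data were mean ± SEM, analysed by two-tailed two-way ANOVA with Bonferroni comparisons versus day 0.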

Adenosine receptor A3 [13] = target: T2, Adenosine receptor A3; experiment: Agonist activity at human adenosine A3 receptor expressed in CHO cells assessed as inhibition of cAMP production; format: functional, cell-based
In short: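 Read-out was inhibition of cyclic AMP production in membranes prepared from CHO cells expressing the human A3 receptor. The value is an EC50 with full agonism assessed.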

[14] = target: T5, Adenosine receptor A2b (Homo sapiens) (UniProt P29275); experiment: Displacement of [3H]MRS1754 from human adenosine A2B receptor expressed in HEK293 cell membranes at 10 uM
T5 sequence (whole entry): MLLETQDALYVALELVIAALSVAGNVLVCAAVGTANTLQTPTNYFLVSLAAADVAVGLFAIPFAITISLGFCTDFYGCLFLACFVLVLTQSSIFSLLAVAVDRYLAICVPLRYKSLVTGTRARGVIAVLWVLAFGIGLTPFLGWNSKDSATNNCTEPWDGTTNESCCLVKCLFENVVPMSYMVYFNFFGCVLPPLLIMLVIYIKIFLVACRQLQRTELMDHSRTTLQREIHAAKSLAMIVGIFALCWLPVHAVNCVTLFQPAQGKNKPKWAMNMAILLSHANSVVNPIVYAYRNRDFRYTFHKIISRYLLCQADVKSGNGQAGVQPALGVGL

Adenosine receptor A1 = target: T6, Adenosine receptor A1 (Homo sapiens, UniProt P30542); experiment: Displacement of [3H]N6-R-phenylisopropyladenosine from human adenosine A1 receptor expressed in CHO cell membranes; in short: as §2
T6 sequence (P30542 whole entry): T1 sequence (whole entry)

Mus musculus [15] = experiment: Analgesic activity in intraperitoneally dosed mouse chronic constriction injury model of neuropathic pain; format: functional; conditions: ip
Mus musculus [16] = experiment: Analgesic activity in intraperitoneally dosed mouse chronic constriction injury model of neuropathic pain assessed as time of peak protection; format: functional
[17] = Aqueous solubility of the compound; format: physicochemical; conditions: buffer

Chain of Adenosine receptor A2a (Homo sapiens) (P29274 whole entry): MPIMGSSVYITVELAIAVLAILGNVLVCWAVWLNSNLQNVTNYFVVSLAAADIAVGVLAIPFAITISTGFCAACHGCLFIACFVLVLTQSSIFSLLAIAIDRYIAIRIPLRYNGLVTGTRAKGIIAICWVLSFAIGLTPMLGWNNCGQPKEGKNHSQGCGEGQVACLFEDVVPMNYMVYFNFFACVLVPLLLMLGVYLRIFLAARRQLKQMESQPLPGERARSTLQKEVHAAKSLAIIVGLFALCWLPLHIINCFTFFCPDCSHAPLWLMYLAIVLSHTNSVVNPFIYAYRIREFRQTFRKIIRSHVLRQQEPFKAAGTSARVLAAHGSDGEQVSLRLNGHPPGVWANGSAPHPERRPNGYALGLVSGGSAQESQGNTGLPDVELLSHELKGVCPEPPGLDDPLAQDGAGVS
Chain of 5-hydroxytryptamine receptor 2B (P41595 whole entry): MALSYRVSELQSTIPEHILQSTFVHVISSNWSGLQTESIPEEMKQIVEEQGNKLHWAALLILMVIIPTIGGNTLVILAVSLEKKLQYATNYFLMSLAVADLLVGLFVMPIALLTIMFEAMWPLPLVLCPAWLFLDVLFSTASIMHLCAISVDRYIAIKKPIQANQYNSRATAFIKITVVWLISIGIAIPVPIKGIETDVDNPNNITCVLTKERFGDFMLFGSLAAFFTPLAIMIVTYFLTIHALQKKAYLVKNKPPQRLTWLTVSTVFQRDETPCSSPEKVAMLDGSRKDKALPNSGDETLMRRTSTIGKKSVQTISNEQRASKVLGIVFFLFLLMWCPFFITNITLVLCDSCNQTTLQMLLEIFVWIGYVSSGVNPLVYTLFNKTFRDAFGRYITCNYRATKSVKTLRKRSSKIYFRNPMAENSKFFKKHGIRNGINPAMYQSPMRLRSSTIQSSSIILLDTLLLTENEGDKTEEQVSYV

SMILES	Activity (Mus musculus [1])	Emax (Mus musculus [2]) [%]	Time (Mus musculus [3]) [h]	inhibition [4] [%]	inhibition [5] [%]	Ki (Adenosine receptor A3 [6]) [nM]	Activity (Mus musculus [7]) [%]	other results
CCCCNc1nc(C#Cc2ccc(Cl)s2)nc2c1ncn2[C@H]1[C@H](O)[C@H](O)[C@]2(C(=O)NC)C[C@H]12	Non-toxic	68	1	0	6	2.9	24	
CNC(=O)[C@@]12C[C@@H]1[C@@H](n1cnc3c(NC)nc(C#Cc4ccc(Cl)s4)nc31)[C@H](O)[C@@H]2O	Non-toxic	93	1				46	Ki (Adenosine receptor A3 [8]): 8.5 nM; ED50 (Mus musculus [9]): 0.73 µmol/kg
CNC(=O)[C@@]12C[C@@H]1[C@@H](n1cnc3c(NC4CC4)nc(C#Cc4ccc(Cl)s4)nc31)[C@H](O)[C@@H]2O	Non-toxic	76	1	44	47	1	36	
CNC(=O)[C@@]12C[C@@H]1[C@@H](n1cnc3c(NC)cc(C#Cc4ccc(Cl)s4)nc31)[C@H](O)[C@@H]2O	Non-toxic	91	1	8	15	3	80	Ki (Adenosine receptor A3 [10]): 31 nM; Ki (Adenosine receptor A3 [8]; read-out: Ki): 75 nM
CCNc1cc(C#Cc2ccc(Cl)s2)nc2c1ncn2[C@H]1[C@H](O)[C@H](O)[C@]2(C(=O)NC)C[C@H]12	Non-toxic	93	1	0	10	1.7	84	Ki (Adenosine receptor A3 [10]): 16 nM; Ki ([11]; read-out: Ki): 2500 nM; Time (Mus musculus [12]): 5 h; EC50 (Adenosine receptor A3 [13]): 1.5 nM; Ki (Adenosine receptor A3 [8]; read-out: Ki): 49 nM; inhibition [14]: 17%
CNC(=O)[C@@]12C[C@@H]1[C@@H](n1cnc3c(NCC4CC4)nc(-n4cc(-c5ccc(Cl)s5)nn4)nc31)[C@H](O)[C@@H]2O				44		9.4		Ki (Adenosine receptor A1): 1350 nM
NCC1(CC(=O)O)CCCCC1 [GABAPENTIN]								ED50 (Mus musculus [15]): 140 µmol/kg; Time (Mus musculus [16]): 1 h
CCCNc1nc(C#Cc2ccc(Cl)s2)nc2c1ncn2[C@H]1[C@H](O)[C@H](O)[C@]2(C(=O)NC)C[C@H]12	Non-toxic	95	1	34	22	1.1	93	Ki (Adenosine receptor A3 [10]): 6.8 nM; Ki [11]: Not Active; Ki (Adenosine receptor A3 [8]; read-out: Ki): 5.8 nM; inhibition [14]: 34%
CCNc1nc(C#Cc2ccc(Cl)s2)nc2c1ncn2[C@H]1[C@H](O)[C@H](O)[C@]2(C(=O)NC)C[C@H]12	Non-toxic	98	1	12	28	3.8	87	Ki (Adenosine receptor A3 [10]): 27 nM; Ki (Adenosine receptor A3 [8]; read-out: Ki): 1.5 nM; ED50 (Mus musculus [9]): 0.9 µmol/kg
CCCNc1cc(-n2cc(-c3ccc(Cl)s3)nn2)nc2c1ncn2[C@H]1[C@H](O)[C@H](O)[C@]2(C(=O)NC)C[C@H]12				4	44	110		
CNC(=O)[C@@]12C[C@@H]1[C@@H](n1cnc3c(NCC4CCC4)nc(C#Cc4ccc(Cl)s4)nc31)[C@H](O)[C@@H]2O	Non-toxic	98	1	5	34	15	90	
CNC(=O)[C@@]12C[C@@H]1[C@@H](n1cnc3c(NCC4CC4)nc(C#Cc4ccc(Cl)s4)nc31)[C@H](O)[C@@H]2O	Non-toxic	94	1	3	24	7.9	85	
CNC(=O)[C@@]12C[C@@H]1[C@@H](n1cnc3c(NCC4CCC4)nc(-n4cc(-c5ccc(Cl)s5)nn4)nc31)[C@H](O)[C@@H]2O				42		21		Ki (Adenosine receptor A1): 710 nM; solubility [17]: Insoluble
CNC(=O)[C@@]12C[C@@H]1[C@@H](n1cnc3c(NC4CCC4)nc(C#Cc4ccc(Cl)s4)nc31)[C@H](O)[C@@H]2O	Non-toxic	97	1	34	39	4.5	95	
CNC(=O)[C@@]12C[C@@H]1[C@@H](n1cnc3c(NC4CC4)cc(C#Cc4ccc(Cl)s4)nc31)[C@H](O)[C@@H]2O				11	26	10		
CCCNc1cc(C#Cc2ccc(Cl)s2)nc2c1ncn2[C@H]1[C@H](O)[C@H](O)[C@]2(C(=O)NC)C[C@H]12				11		38		Ki (Adenosine receptor A1): 2440 nM
CNC(=O)[C@@]12C[C@@H]1[C@@H](n1cnc3c(NC(C)C)nc(C#Cc4ccc(Cl)s4)nc31)[C@H](O)[C@@H]2O	Non-toxic	88	1	17	26	2.9	39	
